Screening data (PubChem)
The list is not random: actives were taken first. Their share in the collection is about 1.7%.
Rpn11 inh – inhibitors of human proteasome Rpn11; human 26S proteasome, Ub4-pepOG fluorescence polarization; 20S core pre-blocked with epoxomicin; O00487; hit rate 0.59% among 360,000; inhibition, % at 20 µM;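 active means inhibition at 20 µM, scaled to each plate's controls, above about 33%, limit read from the data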
PLCb3 inh – PLC-beta3 (human) inhibition, primary screen; Q01970; Purified PLC-beta3, fluorogenic substrate, fluorescence; inhibition, % at 12.2 µM; hit rate 0.18% among 370,000; AID 720704; in the data active means inhibition above about 11%;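 further: 0% = median of compound wells on plate and 100% = full blocker control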
PLC-gamma1 inh – inhibitors of human phospholipase C gamma1 | inhibition, % at 12.2 µM | P19174 | hit rate 0.84% among 370,000 | purified PLC-gamma1, fluorogenic substrate, fluorescence
UCH37 inh – inhibitors of human deubiquitinating enzyme UCH37; Q9Y5K5; purified proteasome/UCH37, Ub-AMC cleavage fluorescence; inhibition, % (no concentration beside the values); hit rate 0.33% among 330,000; AID 588478;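 active means mean inhibition over replicate wells above about 20%, limit read from the data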;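 further: 0% = compound-free wells with enzyme and 100% = wells lacking proteasome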
Target sequence (Q9Y5K5 whole entry, looked up): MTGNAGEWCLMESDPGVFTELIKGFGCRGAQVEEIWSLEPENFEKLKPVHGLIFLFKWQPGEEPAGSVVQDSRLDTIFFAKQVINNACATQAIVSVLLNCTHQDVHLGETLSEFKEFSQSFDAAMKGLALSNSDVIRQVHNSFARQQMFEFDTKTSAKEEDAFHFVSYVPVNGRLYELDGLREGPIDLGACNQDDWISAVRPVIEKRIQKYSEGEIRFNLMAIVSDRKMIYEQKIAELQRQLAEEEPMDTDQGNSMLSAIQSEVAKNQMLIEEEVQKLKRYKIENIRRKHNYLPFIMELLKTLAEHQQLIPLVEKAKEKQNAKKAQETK
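assay system = human UCH37 enzyme supplied as purified proteasome complex | amount = proteasome at 0.15 nM in the dispensed enzyme solution | schedule = 30 min compound-proteasome preincubation then 25 min substrate reaction, room temperature | measured by = fluorescence, ex 355 nm, em 460 nm | benchmarks = no-proteasome wells (full inhibition) and compound-free wells (no inhibition)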
PLCg1 ctr – counter-screen for PLC-beta3 inhibitors: inhibitors of human PLC-gamma1 | hit rate 3.1% among 3,300 | inhibition, % at 12.3 µM | shares compounds with PLC-gamma1 inh | purified PLC-gamma1, fluorogenic substrate, fluorescence | AID 743258
PLCb3 confirm – confirmation of human PLC-beta3 inhibitors; AID 743261; shares compounds with PLC-gamma1 inh; inhibition, % at 12.3 µM; purified PLC-beta3, fluorogenic substrate fluorescence; hit rate 1% among 3,300; in the data active means inhibition above about 11%
The depositor's hits bear a star; i = inactive; x = no result shown. Unless noted, no stated cut-off is given here; in the data, active means inhibition above about 9.5%; inactive means the rest.

SMILES | Rpn11 inh | PLCb3 inh | PLC-gamma1 inh | UCH37 inh | PLCg1 ctr | PLCb3 confirm
O=C(Cn1cc(C(F)(F)F)ccc1=O)NN=Cc1ccc(F)cc1 | x | x | x | 4 | x | x
O=C(CCc1ccc(S(=O)(=O)NCCc2ccccc2)cc1)Nc1ccc2c(c1)OCO2 | 2 | -1 | 10* | 3 | -6 | -4
O=C1[C@H](Cc2ccccc2)NCCCC[C@@H](c2ccc(Cl)cc2)N1Cc1ccccc1 | 8 | 1 | 16* | -3 | 1 | 2
CC(=O)Nc1ccc(SCC(=O)N(C)CC(=O)Nc2ccccc2Cl)cc1 | 0 | -3 | 0 | 7 | x | x
Cc1nn(CCOc2ccccc2)c(=O)n1-c1ccc(F)cc1 | 4 | 0 | 11* | x | -4 | -2
NS(=O)(=O)c1ccc(CCNC(=O)CCCCCNc2nc(=S)[nH]c3ccccc23)cc1 | x | 3 | 10* | 6 | -6 | -1
O=C1c2ccccc2C(=O)N1CCc1nc2ccccc2c(=O)n1CCCn1ccnc1 | -2 | 2 | -2 | 0 | x | x
CC(=O)c1c(C)nn(C(=O)N2CCOCC2)c1C | 3 | 15* | 8 | -5 | -7 | -4
CCc1ccc(C=NNC(=O)c2cc(C3CC3)nc3ccccc23)s1 | x | x | x | -3 | x | x
CC1(C)OC2OC(COC(=O)c3ccc([N+](=O)[O-])cc3)C3OC(C)(C)OC3C2O1 (stereo not drawn) | -6 | 5 | 11* | 5 | -1 | 1
Cn1cc(Br)c(C(=O)NN=Cc2cccc(OC3CSC3)c2)n1 | x | x | x | 1 | x | x
CCOc1ccc(NS(=O)(=O)c2cnc(Cl)c(Cl)c2)cc1 | -1 | 0 | -2 | 1 | x | x
COc1cc(C=NNc2ccccn2)ccc1O | x | x | x | 10 | x | x
Cc1ccc(OCCCCNC(C)c2ccccc2)c(C)c1 (stereo not drawn) | 2 | -1 | 13* | 1 | -3 | 1
O=C(O)CCC(=NNC(=O)CNC(=O)c1ccc(F)cc1)c1ccccc1 | x | x | x | 5 | x | x
O=C(CNC(=O)OCc1ccccc1)NC1(C(=O)O)CCCC1 | -2 | 4 | 1 | 2 | x | x
CC(=O)Nc1ccc(C=NN2CCCCC2)cc1 | x | x | x | 5 | x | x
C/C(=N\NC(=O)CSc1nnc(C)s1)c1ccc(O)cc1 | -9 | 10 | 9.9* | x | 0 | -2
Cc1cccc(Nc2nc(N)c([N+](=O)[O-])c(NCc3ccco3)n2)c1 | -4 | 7 | 14* | 4 | -2 | -15
O=C(COC(=O)c1ccc(S(=O)(=O)NCc2ccco2)cc1)Nc1ccccc1 | 5 | -1 | 1 | 1 | x | x
CC(C)(C)NC(=O)CSc1nc(N)c(NC(=O)c2ccccc2F)c(=O)[nH]1 | 2 | 12* | 6 | 2 | -3 | 1
O=C(CNC(=O)C1CCCCC1)Nc1cc(Cl)ccc1Cl | 3 | 8 | 11* | 1 | -2 | 3
Cc1ccc(OCCn2c(CCNC(=O)C3CCCCCC3)nc3ccccc32)cc1 | x | 12* | 17* | x | 9.6* | 6
Cc1cc(C)n2nc(C(=O)NN=Cc3c4ccccc4cc4ccccc34)nc2n1 | x | x | x | -19 | x | x
CN(C)c1ccc(/C=C/C=NNc2nc(N3CCOCC3)nc(N3CCOCC3)n2)cc1 | x | x | x | -53 | x | x
SMILES | Rpn11 inh | PLCb3 inh | PLC-gamma1 inh | UCH37 inh | PLCg1 ctr | PLCb3 confirm
O=C(Nc1ncc([N+](=O)[O-])s1)C1CCN(S(=O)(=O)c2cnc[nH]2)CC1 | 1 | 13* | 7 | 10 | -1 | 0
CCC(=NNc1ccc([N+](=O)[O-])cc1[N+](=O)[O-])c1ccc(O)cc1 | x | x | x | 6 | x | x
CC1CCN(C(=O)c2ccc3c(c2NCCO)C(=O)c2ccccc2C3=O)CC1 | -2 | 15* | 10* | 8 | 9 | 8
Cc1ccc(OCC(O)CN2CCN(c3ccccn3)CC2)c(C)c1 (stereo not drawn) | -5 | -4 | 1 | 2 | x | x
O=S1(=O)N=C2CCCCCN2C(c2ccc(Cl)cc2)N1 (stereo not drawn) | -4 | -2 | 10* | 4 | 4 | 3
Cc1ccc(C)c(NC(=O)CSc2nc3nc(-c4cccs4)cc(C(F)(F)F)c3c(=O)[nH]2)c1 | 14 | -55 | -30 | -136 | x | x
C=CCn1c(=NC(=O)c2cc(-c3cccs3)nc3ccccc23)sc2cc(S(N)(=O)=O)ccc21 | 18 | i | i | -26 | x | x
COc1ccc(C(=O)OCC(=O)NC2CC2)cc1S(=O)(=O)N1CCOCC1 | 2 | 6 | 9.6* | -3 | -5 | 0
O=[N+]([O-])c1ccc(NC(=S)NC(=NCS(=O)(=O)c2ccccc2)c2ccccc2)cc1 | x | x | x | 6 | x | x
COc1ccc(N2CCN(Cc3nc4c(c(=O)n(C)c(=O)n4C)n3CCc3ccccc3)CC2)cc1 | -7 | 6 | 13* | 3 | 8 | 0
CC(=O)N1CCN(c2ccc(NC(=O)c3cccc(Cl)c3Cl)cc2)CC1 | -2 | -8 | 1 | x | x | x
O=C(ON=Cc1ccc(N2CCOCC2)c([N+](=O)[O-])c1)c1ccc(F)cc1 | x | x | x | -4 | x | x
COc1cc(C(=O)NNC(=O)c2cccc(Cl)c2)ccc1OCC(=O)N1CCOCC1 | 8 | -4 | -2 | 3 | x | x
O=C(NCC1CCCO1)c1nnc(Cc2ccc(F)cc2)o1 (stereo not drawn) | -5 | 7 | 11* | 2 | -9 | -5
CC(C)n1c(N=Cc2c[nH]c3ccccc23)nc2ccccc21 | x | x | x | 1 | x | x
